Assay outcomes from PubChem BioAssay.
L major viab – Leishmania major promastigote growth inhibition, primary screen; Leishmania major promastigotes, resazurin fluorescence viability; inhibition, % at 10 µM; actives 9% (n = 200,000); in the data active means inhibition above about 50%;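 further: promastigotes grown with compound for 44 hours at 28 °C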
PMI act – activators of human PMI, primary screen, biochemical, fluorescence intensity, near-Km mannose 6-phosphate; purified human PMI, coupled resazurin fluorescence, 20 min; hits give high values; 1 = vehicle control, 0 substrate-free wells; activation factor at 20 µM; actives 0.005% (n = 190,000); AID 1214, 2008;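 active means activation factor of 2 or more at 20 µM, relative to plate controls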
Target sequence (P34949 whole entry, looked up): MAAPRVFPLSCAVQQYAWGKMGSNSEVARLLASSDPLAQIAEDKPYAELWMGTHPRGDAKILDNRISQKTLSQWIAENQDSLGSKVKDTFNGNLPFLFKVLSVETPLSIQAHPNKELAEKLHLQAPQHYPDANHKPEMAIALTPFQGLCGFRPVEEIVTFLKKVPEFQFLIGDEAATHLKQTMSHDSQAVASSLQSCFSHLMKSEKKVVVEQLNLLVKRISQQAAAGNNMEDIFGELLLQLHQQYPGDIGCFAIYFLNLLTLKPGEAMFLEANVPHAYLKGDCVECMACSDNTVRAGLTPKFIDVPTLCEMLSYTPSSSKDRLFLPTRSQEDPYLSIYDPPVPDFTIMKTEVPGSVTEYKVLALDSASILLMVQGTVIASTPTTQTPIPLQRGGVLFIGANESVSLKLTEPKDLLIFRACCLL
WT yeast gro inh – growth inhibition of WT strain, primary screen, mitochondrial fusion inhibitor project, WT and mutant strains, chemical genetic; mitochondrial fusion phenotypic screen; inhibition, % at 10 µM; actives 2.1% (n = 190,000); in the data active means inhibition above about 58%; tested in S. cerevisiae
Rad51 HR inh – human RAD51 strand exchange inhibitors, primary screen, biochemical, fluorescence; actives 0.085% (n = 200,000); inhibition, % at 10 µM; hRad51 DNA strand exchange, fluorescence dequenching; DNA repair protein RAD51 homolog 1 (Homo sapiens), Q06609;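 active means inhibition above 40% at the single screening dose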
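material = hRad51 filaments on single-stranded DNA | reagent = Donor/quencher-labelled 47-bp dsDNA substrate | compound = 10 µM final, single point | schedule = strand-exchange reaction 15 min at room temperature | measured by = fluorescein emission 520 nm, excitation 485 nm | read-out basis = % inhibition versus plate control and blank means | benchmarks = plate controls and plate blanks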
m-calpain inh – inhibitors of pig calpain II, primary screen, biochemical, fluorogenic peptide substrate, 1536-well; purified calpain II, 30 min; inhibition, % at 16 µM; actives 0.37% (n = 220,000);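 active means inhibition above about 50%, limit read from the data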
PMI act satM6P – human PMI activators, high substrate, primary screen, biochemical, fluorescence intensity, near-saturating mannose 6-phosphate. Mannose-6-phosphate isomerase (Homo sapiens), P34949. actives 0.34% (n = 190,000). activation factor at 20 µM. coupled PMI enzyme assay, resazurin fluorescence, 20 min; hits give high values; 1 = untreated enzyme, 0 = substrate-free blank. AID 1216, 2008;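 active means activation factor of 2 or more at 20 µM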
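Material: human phosphomannose isomerase with PGI, G6PDH, diaphorase coupling enzymes; amount: PMI at 15 ng/mL final; also added: Mannose-6-phosphate 1.0 mM (near-saturating) plus 0.22 mM NADP+; incubation: enzyme reaction with compound 20 min at room temperature; signal: resorufin fluorescence (Ex 544/Em 590 nm) from resazurin via diaphorase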
Each line names hits and unclear results; the compound was inactive in the other large screens. A selection: hits, their analogues and other compounds. The true share with any hit is near 9.8%.

COc1ccc(N2C(=O)CS/C2=N\C(=S)Nc2ccccc2)cc1	none (no result: L major viab, PMI act, WT yeast gro inh, PMI act satM6P)
COc1ccccc1N(C)S(=O)(=O)c1ccc(C(=O)OCC(=O)N2CCC2)cc1	L major viab 83
O=C(NC12CC3CC(CC(C3)C1)C2)c1ccc(-c2cccc(Cl)c2)o1	WT yeast gro inh 66
C=CCC(C(=O)OC)(C(=O)OC)c1ccc([N+](=O)[O-])cn1	WT yeast gro inh 66 (no result: Rad51 HR inh)
CCOc1ccc(Br)cc1C1C(C(=O)OC)=C(N)Oc2cc(N(C)C)ccc21 (centres undefined)	L major viab 100, WT yeast gro inh 59
c1csc(COc2ccccc2CNC2CCCCC2)c1	L major viab 81
Cc1nn(-c2ccc(F)cc2)c(C)c1CN1CCN(CCc2ccccc2)C(CCO)C1 (centres undefined)	L major viab 79 (no result: Rad51 HR inh)
CCn1c(C)nc2cc(C(=O)OC(C(F)(F)C(F)F)C(F)(F)C(F)F)ccc21	L major viab 100 (no result: Rad51 HR inh)
Cc1ccc(C(=O)CNc2cccc([N+](=O)[O-])c2)cc1	none
CN(C)C(/C=C/Nc1cccc(Br)c1)=C(C#N)C#N	none
O=S(=O)(NC1=NCCC1)c1cccc(NC(=S)NCCc2ccccc2)c1	none
Cc1nn(Cc2c(Cl)cccc2Cl)c(C)c1NC(=O)c1cnn2c(C(F)F)cc(-c3ccccc3)nc12	L major viab 67
COCCNC(=O)/C(C#N)=C/C=C/c1ccccc1	none
CCN1C=C(C(=O)OC)C(c2cccc(OC)c2OC)C(C(=O)OC)=C1	none (no result: Rad51 HR inh)
CCOC(=O)c1c(NC(=O)CCNCc2ccco2)sc2c1CCC2	none (no result: L major viab, PMI act, WT yeast gro inh, PMI act satM6P)
Cc1ccc(S(=O)(=O)N(C)C)cc1NC(=O)C(C)Sc1ccccc1 (centres undefined)	none
CC(C)N(C)C(=O)C(=O)c1cccn1-c1cccc(Cl)c1C#N	none
Nc1ccc(C(=O)OCc2nc3cc4ccccc4cc3[nH]2)cc1	L major viab 63
CC(=O)Nc1ccc(NC(=O)COc2ccc(Br)cc2C)cc1	L major viab 62
Cc1cccc(Cn2c(Sc3nc(C)cs3)nc3c2c(=O)[nH]c(=O)n3C)c1	none
Cc1nc2sc(C(c3ccc(Cl)cc3)N3CCN(CCO)CC3)c(O)n2n1 (centres undefined)	none (no result: L major viab, PMI act, PMI act satM6P)
COc1cc(C=C(C(C)=O)C(C)=O)ccc1O	L major viab 63
COC(=O)/C(=C/c1cccnc1)NC(=O)c1ccccc1	none
Cc1ccc2[nH]c(=O)c3cc(C(=O)N(CCCOC(C)C)Cc4ccco4)sc3c2c1	L major viab 75.0
Cn1c(Cc2cccs2)nnc1SCC(=O)N1CCCc2ccccc21	none
Nc1nc2c([N+](=O)[O-])cccc2s1	none
CC(C)CC(=O)Nc1cccc(NC(=O)CC(C)C)n1	L major viab 52
Cn1cc(CN2CCC(N3CCNC(=O)CC3)CC2)c(-c2ccccc2F)n1	none
CCCC(=O)NC(=S)Nc1cccc(Cl)c1N1CCCCC1	WT yeast gro inh 60
CC(C)c1cc(CN2CCN(Cc3ccc(F)c(F)c3)C(CCO)C2)[nH]n1 (centres undefined)	none
COc1ccc(-c2[nH]ncc2CN2CCC(C(=O)c3ccc(F)cc3)CC2)cc1	none (no result: L major viab, PMI act, WT yeast gro inh, PMI act satM6P)
CC1CCN(C(=O)CSc2ccc(-c3ccccc3)nn2)CC1	none
COc1ccc2[nH]c(=O)c(C(c3nnnn3C3CCCC3)N(C)C3CCCCC3)cc2c1 (centres undefined)	L major viab 53.1
OC1(c2ccc(Cl)c(Cl)c2)C[n+]2ccccc2N1Cc1ccccc1 (centres undefined)	none (no result: L major viab, PMI act, WT yeast gro inh, PMI act satM6P)
O=C(Cc1ccc(Cl)cc1)Nc1ccccc1Sc1ccccc1	none
CCN(CC)c1ccc(NC(=S)NCC2CCCO2)cc1 (centres undefined)	none (no result: Rad51 HR inh)
CC(C)(C)c1ccc(Cn2c(=N)n(CC(O)c3ccco3)c3ccccc32)cc1 (centres undefined)	L major viab 100, WT yeast gro inh 59
CC(=O)NS(=O)(=O)c1ccc(NC(=O)c2ccc3c(c2)C(=O)N(CCC(C)C)C3=O)cc1	none
Cc1ccc(NC(=O)c2c(C)nn(-c3ccccc3)c2Cl)cc1	none
COc1ccc(OC)c(Nc2nc3nonc3nc2N2CCCC(C)C2)c1 (centres undefined)	none
Cc1ccc(C(=O)c2cn(-c3ccc(F)c(Cl)c3)nn2)cc1	none
CCOC(=O)c1c(C)n(C)c2ccc(OCC(O)CN3CCCCCC3)cc12 (centres undefined)	L major viab 98
O=C(CCc1nnc(CCCCc2ccccc2)o1)N1CCCCC1CCO (centres undefined)	none (no result: L major viab, PMI act, WT yeast gro inh, Rad51 HR inh, PMI act satM6P)
COc1cc(OC)cc(C(=O)NNC(=O)c2cc3c(s2)CCCC3)c1	none (no result: Rad51 HR inh)
COc1cccc(C2=NOC(C(=O)N3CCN(Cc4ccccc4)CC3)C2)c1OC (centres undefined)	none (no result: Rad51 HR inh)
COc1ccc(C2NC(=S)N(c3ccccc3)C(C)=C2C(=O)Nc2ccccc2)cc1 (centres undefined)	L major viab 100
CCO[C@H]1OC(C(=O)NC2CC2)=C[C@@H](C2CC2)[C@@H]1CCCO	none
Cc1ccc(NC(=O)NCC2CCN(Cc3cc(C)ccc3Cl)CC2)c(C)c1	none
CC(C)c1c(O)cc(-c2ccncc2)n(-c2ccc(Cl)cc2)c1=O	L major viab 54
CCO[C@H]1OC(C(=O)N2CCCCCCC2)=C[C@@H](C)[C@@H]1CCCO	none (no result: Rad51 HR inh)
CCOC(=O)c1nsnc1NCCSC(=N)N	none
CCCCn1c(-c2csc(CCC)c2)n[nH]c1=S	WT yeast gro inh 73
O=c1c2c(nc3c(-c4cccc(Br)c4)c[nH]n13)CCCC2	L major viab 100
COc1ccc(-c2cc3cc(OC)c(OC)cc3c(C)n2)cc1	none (no result: L major viab, PMI act, WT yeast gro inh, PMI act satM6P)
CCOc1cc(/C=N/NC(N)=S)cc(Br)c1OCc1ccccc1C	L major viab 100
COc1ccc(/C=N/Nc2nc3ccccc3[nH]2)cc1OC	L major viab 99
Nc1cccc(CN2CCCC2)c1	none
